INS promoter act: TRM-6 insulin promoter activation. TRM-6 cells (human fetal islet line), insulin promoter eGFP reporter, imaging; plate-scaled: unstimulated 0, stimulated control 100. activation, % at 2 µM. 130,000 tested, 0.81% active;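 active = activation at 2 µM above a set limit, confirmed on inspection of the cell images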;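 note: share of cells whose green reporter signal exceeds an intensity cutoff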
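test system = TRM-6 insulin promoter–eGFP reporter cells | benchmarks = stimulated versus unstimulated wells as plate controls | read-out basis = percent cells above green-intensity threshold, converted to percent activation versus plate controls | detection = fixed-cell fluorescence microscopy, eGFP plus Hoechst | incubation = tamoxifen pre-incubation 15 h overnight, then compound exposure 48 h at 37 °C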
The depositor's hits bear a star; [ ] = another dose, or the depositor's remark. This excerpt belongs to a sample that is enriched for hits.

SMILES	INS promoter act
Cn1c(N)c(C(=O)COC(=O)c2ccc(Cl)nc2)c(=O)n(C)c1=O	-7.1
O/N=C/c1ccccc1Oc1ccccc1	3.3
Cc1ccc2nc(Nc3ccc4[nH]c(=O)[nH]c4c3)c(-n3nc(C)cc3C)nc2c1	-27.8
COC(CNC(=O)c1c[nH]c2ccc(S(=O)(=O)N3CCC4(CC3)OCCO4)cc2c1=O)OC	400.0*
Fc1ccc(C2c3cccn3CCN2C(=S)Nc2cccc(Br)c2)cc1 (stereo not drawn)	-8.3
Cn1cc(Cl)c(C(=O)NNC(=S)NC2CCCCC2)n1	491.7*
N#C/C(=C/c1ccc(N2CCOCC2)c([N+](=O)[O-])c1)C(N)=O	-78.6
Clc1ccc(OCc2nc(-c3ccncc3)no2)c(Cl)c1	8.3
Cc1ccc(NC2=NC3(CCCCC3)N=C(N)N2)c(C)c1	9.5
Cc1oc2ccc(OCc3ccccc3F)cc2c1C(=O)O	7.0
COc1ccc(N2CCN(C(CNC(=O)C(C)(C)C)c3cccnc3)CC2)cc1 (stereo not drawn)	5.9
Nc1cc(C(=O)OCC(=O)NCc2ccco2)ccc1Cl	-9.1
CNC(=O)C1C(=S)NC(N)=C(C#N)C1c1ccccc1 (stereo not drawn)	-1.7
Cc1ccc(Cn2nc(C)c(NC(=O)CCCn3nc(C)c([N+](=O)[O-])c3C)c2C)cc1	0.0
FC(F)(F)c1nnc(-c2ccccc2)nc1N1CCOCC1	0.0
CCn1c(=O)cc(OCC(=O)NCc2ccc(C)o2)c2ccccc21	100.0*
COc1ccc(OC)c(C2C(C(C)=O)=C(O)C(=O)N2c2ccc(O)cc2)c1 (stereo not drawn)	-3.3
COc1cc(OC)nc(Oc2ccccc2C(=O)Oc2ccc(Cl)cc2)n1	5.4
CCOc1ccc(CCNC(=O)C(CCC(N)=O)NC(=O)OCc2ccccc2)cc1OCC (stereo not drawn)	228.6*
C=CCc1cccc2cc(C(=O)OCC(=O)c3ccccc3)c(=O)oc12	185.7
CCC(Cc1ccccc1)NC(=O)CCn1cccc1 (stereo not drawn)	3.3
COc1ccc(CCNc2cc(=O)[nH]c(N)n2)cc1	615.4*
Cc1cc(NC(=O)COC(=O)c2oc3c(Cl)cccc3c2C)no1	0.0
COc1cccc(C2Nc3ccccc3C(=O)N2O)c1O (stereo not drawn)	7.1
CCN1CCN(S(=O)(=O)c2ccc(Br)s2)CC1	-92.9
SMILES	INS promoter act
CCOC(=O)c1[nH]c2cc(OC)c(OC)cc2c1NC(=O)CN1CCN(c2ccc(OC)cc2)C(C)C1 (stereo not drawn)	-66.7
O=C(Cc1ccc(-n2cnnn2)cc1)NC12CC3CC(CC(C3)C1)C2	9.1
CN(C)c1ccc(/C=N/N2C(=N)N(c3ccccc3)C(=S)C2=Nc2ccccc2)cc1	252.4
Cc1cc(C)n(CC(O)Cn2c3ccccc3c3ccccc32)n1 (stereo not drawn)	314.3
CCN(CC)c1ncn(Cc2c(Cl)cccc2Cl)c2ncnc1-2	-4.7
COC(=O)NCc1cccc(CNC(=O)OC)c1	9.1
C=C(C)c1cccc(C(C)(C)NC(=O)N(C)C2CCN(C)CC2)c1	260.0*
CCCN1C(=O)c2ccccc2NC1c1ccc(C)cc1 (stereo not drawn)	0.0
CCC(NC(=O)NCCCn1ccnc1)(C(F)(F)F)C(F)(F)F	-3.6
CC1=C(C(=O)N2CCCCC2)C(c2cccs2)NC(=O)N1 (stereo not drawn)	7.1
COC(=O)c1ccccc1N1C(=O)C2C(C1=O)[C@H]1C=C[C@@H]2C1 (stereo partly drawn)	-75.0
O=c1c2c(-c3ccc([N+](=O)[O-])cc3)csc2nc2n1CCC2	481.3*
O=C1c2cccnc2C(O)N1Cc1ccc(F)cc1 (stereo not drawn)	6.5
O=C(Nc1ccc(Cl)cc1C(=O)Nc1ccc(Br)cn1)c1ccco1	600.0*
COCCCNC(=S)NNC(=O)C1CC1c1ccc(C(C)(C)C)cc1 (stereo not drawn)	788.9*
COC(=O)C(C)Sc1ccc2nnc(-c3ccccc3)n2n1 (stereo not drawn)	-5.9
CCCCNC(=O)c1sc2ncnc(N3CCc4ccccc4C3)c2c1C	5.7
CN(C)c1ccc(NC(=O)COC(=O)CCC(=O)c2ccc(F)cc2)cc1	-2.9
COCCCN1C(=O)c2ccc(C(=O)O)cc2C1=O	346.7
CCOc1ccc(CNC(=S)N/N=C\c2ccc([N+](=O)[O-])cc2)cc1	0.0
O=C1C=C(Nc2ccc(Cl)cc2)C(=O)N1c1ccc(Cl)cc1	-3.3
CCN1CCN(C2=CC3=CC(=C(C#N)C#N)CCC3CC2)CC1 (stereo not drawn)	614.3*[fluoresces]
CCOc1ccc2[nH]c(=O)c(CN(CCc3ccccc3)C(=O)c3cnccn3)cc2c1	0.0
CCC(C)NS(=O)(=O)c1ccc(S(=O)(=O)N2CCCC3(CCCCC3)C2)cc1 (stereo not drawn)	142.9
CCCN(Cc1cc2cc(C)ccc2[nH]c1=O)S(C)(=O)=O	-91.7
SMILES	INS promoter act
Cc1ccccc1NC(=O)COC(=O)Cc1ccsc1	-9.5
COC(=O)Nc1nn(-c2ccc(OC)cc2)c(=O)c(C#N)c1C	286.7*
Cc1nn(Cc2ccc(Cl)cc2Cl)c(C)c1NC(=O)Cn1nc([N+](=O)[O-])c(Cl)c1C	650.0*
N=c1oc2c3c4c(cc2cc1C(=O)Nc1ccccc1)CCCN4CCC3	900.0*
O=C(NNC(=O)C1CC1c1ccccc1)c1cccc([N+](=O)[O-])c1 (stereo not drawn)	0.0
Cc1cccc(NC(=O)CCc2ccc(C)o2)c1	7.1
COc1ccc(Cl)cc1NC(=O)c1ccccc1C	-2.9
CCOC(=O)c1ccc(NC(=O)Nc2ccc3c(c2)OCCO3)cc1	-2.8
CC(Oc1ccc(C(=O)NCCc2ccccc2)cc1)C(=O)O (stereo not drawn)	0.0
COC(=O)c1sc(NC(=O)C2CCCO2)c(C(=O)OC)c1C (stereo not drawn)	427.8*
COc1cc(/C=N/NC(=O)c2cccc([N+](=O)[O-])c2)ccc1OCc1ccccc1	44.7
CCC(C(=O)NC1CCCC1)N(C(=O)Cn1nnc(-c2ccc(C)o2)n1)c1cnc2ccccc2c1 (stereo not drawn)	160.0*
CN1CC=C2C(C#N)=C(N)C(C#N)(C#N)[C@H](c3cccc(Cl)c3)C2C1 (stereo partly drawn)	7.1
CC1CN(S(=O)(=O)c2ccc(Cl)c(C(F)(F)F)c2)CC(C)O1 (stereo not drawn)	8.3
S=C(Nc1ccc(Cl)cc1)c1sc(N2CCCCC2)nc1N1CCOCC1	7.9
O=C(CCN1C(=O)c2cccc([N+](=O)[O-])c2C1=O)Nc1nccs1	0.0
Cc1ccc(-n2c(CNc3ccc(F)cc3)nnc2SCC(=O)N2CCCC2)cc1	161.5*
CCN1C(=O)/C(=C\C=C2/C=CC=CN2CC)SC1=S	-3.1
COc1ccc(/C=N/n2c(N)nc3ccccc32)cc1OC	-75.0
O=C(O)CC1SC(=Nc2ccccc2)N(c2ccccc2)C1=O (stereo not drawn)	3.8
Cc1nn(CC(=O)O)c(=O)c2ccccc12	-9.4
COc1ccccc1NS(=O)(=O)c1cc(C)ccc1C	9.7
Cc1c(Cl)c([N+](=O)[O-])nn1Cc1ccc(C(=O)Nc2ccc(Cl)cn2)o1	3.2
CCOC(=O)N1CCC(N2Cc3cccc(C(=O)N4CC(C)CC(C)C4)c3C2=O)CC1 (stereo not drawn)	5.6
Cc1nn(-c2ccccc2)c(C)c1/C=N/n1c(-c2ccc(Cl)cc2)n[nH]c1=S	0.0
Cc1cccn2c(=O)c(C=NCCO)c(NCc3ccco3)nc12	9.1
CCN(CC(=O)NCc1cccs1)S(=O)(=O)c1ccc(C(C)C)cc1	5.7
Cc1cc(Cl)cc(Cl)c1OCCOCCN(C)C	128.6
CCCc1nnc(NC(=O)CCC(=O)N2CCCCCC2)s1	0.0
COc1ccc(OCC(=O)NCCc2c[nH]c3ccccc23)cc1	7.1

Compound activity (PubChem BioAssay)
